Assays:
[1] = Cmax in healthy adult human at 6 mg/kg, iv administered as single dose 30 mins infusion; assay type: ADME, organism-based; parameters: dose 6 mg/kg, route intravenous; conditions: in vivo
[2] = Cmax in young healthy human at 4 mg/kg, iv administered as single dose 30 mins infusion; assay type: ADME, organism-based; parameters: dose 4 mg/kg, route intravenous; conditions: in vivo
[3] = Unbound fraction in healthy human plasma at 6 mg/kg, iv administered as 30 mins infusion every 24 hrs measured on day 7; assay type: ADME, organism-based; parameters: dose 6 mg/kg, route intravenous
[4] = Cmax in cancer patient with neutropenic fever at 6 mg/kg, iv administered as 30 mins infusion every 24 hrs; assay type: ADME, organism-based; parameters: dose 6 mg/kg, route intravenous; conditions: human, in vivo
In short: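 First 6 mg/kg dose given over 30 min IV (q24h) to 29 neutropenic febrile adult cancer patients. Serial plasma was taken predose, at end of infusion, and at 0.5–24 h. Total concentration was measured by validated HPLC (limit of detection 1 μg/ml). Cmax is the observed peak value, reported as mean ± SD and range.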

[5] = Clearance in cancer patient with neutropenic fever at 6 mg/kg, iv administered as 30 mins infusion every 24 hrs; assay type: ADME, organism-based; parameters: dose 6 mg/kg, route intravenous; conditions: human, in vivo
In short: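 29 adult oncology patients with neutropenic fever received 6 mg/kg (total body weight) as a 30-min IV infusion every 24 h. Plasma was sampled predose, at the end of infusion, and at 0.5, 1, 2, 4, 8, 12 and 24 h. Total drug was measured by validated HPLC (linear 1–100 μg/ml). Noncompartmental clearance = dose/AUC0-∞, with AUC from trapezoids plus last concentration/λz. Mean ± SD.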

Homo sapiens [6] = experiment: Half life in cancer patient with neutropenic fever at 6 mg/kg, iv administered as 30 mins infusion every 24 hrs; assay type: ADME, organism-based; parameters: dose 6 mg/kg, route intravenous; conditions: in vivo
In short: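 Patients with neutropenic fever; 6 mg/kg by total body weight, 30-min IV infusion q24h. Plasma drawn predose, end of infusion, and 0.5, 1, 2, 4, 8, 12, 24 h after infusion start; total drug by validated HPLC (linear 1–100 μg/ml). Noncompartmental analysis; λz from terminal-phase regression, t1/2 = 0.693/λz.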

[7] = Plasma protein binding in human after 8 hrs; assay type: ADME, cell-free; conditions: read-out: PPB (converted)
In short: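 Neutropenic-fever oncology patients received 6 mg/kg IV daptomycin; serum was drawn 0.5, 2 and 8 h after the end of infusion. Free drug was obtained by ultrafiltration (30,000-MW cutoff) and quantified by HPLC against a saline-matrix curve of 0.25–100 μg/ml, with total plasma drug also measured. Percent bound was (total − free)/total × 100; results are given as mean ± SD.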

[8] = Apparent volume of distribution during terminal phase in healthy human subjects at 10 mg/kg, iv administered as 30 mins infusion every 24 hrs measured on day 4; assay type: ADME, organism-based; parameters: dose 10 mg/kg, route intravenous; conditions: in vivo
[9] = Cmax in healthy human at 6 mg/kg, iv administered as 30 mins infusion every 24 hrs measured on day 1; assay type: ADME, organism-based; parameters: dose 6 mg/kg, route intravenous; conditions: in vivo
[10] = Renal clearance in adult human subjects at 6 mg/kg, iv administered as single dose 30 mins infusion; assay type: ADME, organism-based, Kidney; parameters: dose 6 mg/kg, route intravenous; conditions: in vivo, read-out: CL_renal (converted)
[11] = Renal clearance in adult human with hepatic impairment at 6 mg/kg, iv administered as single dose 30 mins infusion; assay type: ADME, organism-based, Kidney; parameters: dose 6 mg/kg, route intravenous; conditions: in vivo, read-out: CL_renal (converted)
[12] = AUC (0 to infinity) in nonobese human at 4 mg/kg, iv administered as single dose 30 mins infusion; assay type: ADME, organism-based; parameters: time infinity, dose 4 mg/kg, route intravenous; conditions: plasma
[13] = AUC (0 to infinity) in healthy human at 4 mg/kg, iv administered as 30 mins infusion every 24 hrs measured on day 7; assay type: ADME, organism-based; parameters: time infinity, dose 4 mg/kg, route intravenous; conditions: plasma
[14] = Cmax in healthy human subjects at 12 mg/kg, iv administered as 30 mins infusion every 24 hrs measured on day 4; assay type: ADME, organism-based; parameters: dose 12 mg/kg, route intravenous; conditions: in vivo
[15] = Cmax in healthy human subjects at 10 mg/kg, iv administered as 30 mins infusion every 24 hrs measured on day 4; assay type: ADME, organism-based; parameters: dose 10 mg/kg, route intravenous; conditions: in vivo
Homo sapiens [16] = experiment: Cmax in healthy human subjects at 6 mg/kg, iv administered as 30 mins infusion every 24 hrs measured on day 4; assay type: ADME, organism-based; parameters: dose 6 mg/kg, route intravenous; conditions: in vivo
[17] = Cmax in healthy human subjects at 10 mg/kg, iv administered as 30 mins infusion every 24 hrs measured on day 1; assay type: ADME, organism-based; parameters: dose 10 mg/kg, route intravenous; conditions: in vivo
[18] = Drug excretion in adult human with hepatic impairment urine assessed as unchanged drug at 6 mg/kg, iv administered as single dose 30 mins infusion; assay type: ADME, organism-based; parameters: dose 6 mg/kg, route intravenous; conditions: read-out: Drug uptake
[19] = Drug excretion in old healthy human urine assessed as unchanged drug at 4 mg/kg, iv administered as single dose 30 mins infusion; assay type: ADME, organism-based; parameters: dose 4 mg/kg, route intravenous; conditions: read-out: Drug uptake
[20] = Mean residence time in old healthy human at 4 mg/kg, iv administered as single dose 30 mins infusion; assay type: ADME, organism-based; parameters: dose 4 mg/kg, route intravenous; conditions: in vivo
[21] = Apparent volume of distribution in old healthy human at 4 mg/kg, iv administered as single dose 30 mins infusion; assay type: ADME, organism-based; parameters: dose 4 mg/kg, route intravenous; conditions: in vivo
[22] = Apparent volume of distribution in young healthy human at 4 mg/kg, iv administered as single dose 30 mins infusion; assay type: ADME, organism-based; parameters: dose 4 mg/kg, route intravenous; conditions: in vivo
[23] = Volume of distribution at steady state in nonobese human subjects at 4 mg/kg, iv administered as single dose 30 mins infusion; assay type: ADME, organism-based; parameters: dose 4 mg/kg, route intravenous; conditions: in vivo, read-out: Vdss
[24] = Volume of distribution at steady state in morbidly obese adult human at 4 mg/kg, iv administered as single dose 30 mins infusion; assay type: ADME, organism-based; parameters: dose 4 mg/kg, route intravenous; conditions: in vivo, read-out: Vdss
[25] = Volume of distribution at steady state in nonobese adult human at 4 mg/kg, iv administered as single dose 30 mins infusion; assay type: ADME, organism-based; parameters: dose 4 mg/kg, route intravenous; conditions: in vivo, read-out: Vdss
[26] = Clearance in moderately obese adult human at 4 mg/kg, iv administered as single dose 30 mins infusion; assay type: ADME, organism-based; parameters: dose 4 mg/kg, route intravenous; conditions: in vivo
[27] = Clearance in old healthy human at 4 mg/kg, iv administered as single dose 30 mins infusion; assay type: ADME, organism-based; parameters: dose 4 mg/kg, route intravenous; conditions: in vivo
[28] = Clearance in young healthy human at 4 mg/kg, iv administered as single dose 30 mins infusion; assay type: ADME, organism-based; parameters: dose 4 mg/kg, route intravenous; conditions: in vivo
[29] = Apparent volume of distribution during terminal phase in healthy human at 4 mg/kg, iv administered as 30 mins infusion every 24 hrs measured on day 1; assay type: ADME, organism-based; parameters: dose 4 mg/kg, route intravenous; conditions: in vivo
Homo sapiens [30] = experiment: Unbound clearance in healthy human at 8 mg/kg, iv administered as 30 mins infusion every 24 hrs measured on day 14; assay type: ADME, organism-based; parameters: dose 8 mg/kg, route intravenous; conditions: in vivo
[31] = Clearance in healthy human subjects at 12 mg/kg, iv administered as 30 mins infusion every 24 hrs measured on day 1; assay type: ADME, organism-based; parameters: dose 12 mg/kg, route intravenous; conditions: in vivo
[32] = Clearance in healthy human subjects at 8 mg/kg, iv administered as 30 mins infusion every 24 hrs measured on day 1; assay type: ADME, organism-based; parameters: dose 8 mg/kg, route intravenous; conditions: in vivo
[33] = Clearance in healthy human at 4 mg/kg, iv administered as 30 mins infusion every 24 hrs measured on day 1; assay type: ADME, organism-based; parameters: dose 4 mg/kg, route intravenous; conditions: in vivo
[34] = Half life in healthy human subjects at 10 mg/kg, iv administered as 30 mins infusion every 24 hrs measured on day 14; assay type: ADME, organism-based; parameters: dose 10 mg/kg, route intravenous; conditions: in vivo
[35] = Half life in healthy human subjects at 12 mg/kg, iv administered as 30 mins infusion every 24 hrs measured on day 1; assay type: ADME, organism-based; parameters: dose 12 mg/kg, route intravenous; conditions: in vivo
[36] = Half life in healthy human subjects at 8 mg/kg, iv administered as 30 mins infusion every 24 hrs measured on day 1; assay type: ADME, organism-based; parameters: dose 8 mg/kg, route intravenous; conditions: in vivo
[37] = Half life in healthy human at 8 mg/kg, iv administered as 30 mins infusion every 24 hrs measured on day 1; assay type: ADME, organism-based; parameters: dose 8 mg/kg, route intravenous; conditions: in vivo
[38] = Half life in healthy human at 4 mg/kg, iv administered as 30 mins infusion every 24 hrs measured on day 1; assay type: ADME, organism-based; parameters: dose 4 mg/kg, route intravenous; conditions: in vivo
[39] = AUC (0 to infinity) in healthy human subjects at 12 mg/kg, iv administered as 30 mins infusion every 24 hrs measured on day 14; assay type: ADME, organism-based; parameters: time infinity, dose 12 mg/kg, route intravenous; conditions: plasma

Structure (SMILES): CCCCCCCCCC(=O)N[C@@H](Cc1c[nH]c2ccccc12)C(=O)N[C@H](CC(N)=O)C(=O)N[C@@H](CC(=O)O)C(=O)N[C@@H]1C(=O)NCC(=O)N[C@@H](CCCN)C(=O)N[C@@H](CC(=O)O)C(=O)N[C@H](C)C(=O)N[C@@H](CC(=O)O)C(=O)NCC(=O)N[C@H](CO)C(=O)N[C@@H]([C@H](C)CC(=O)O)C(=O)N[C@@H](CC(=O)c2ccccc2N)C(=O)O[C@@H]1C
- Cmax [1]: 82 µg/mL
- Cmax [2]: 42.3 µg/mL
- fraction unbound at 7 day [3]: 0.08
- Cmax [4]: 48.9 µg/mL
- clearance [5]: 0.259 mL/min/kg
- t1/2 (Homo sapiens [6]): 8.75 h
- fraction unbound at 8 h [7]: 0.068
- Vd [8]: 0.0983 L/kg
- Cmax [9]: 86.4 µg/mL
- CL renal at 0.5 h [10]: 0.0453 mL/min/kg
- CL renal at 0.5 h [11]: 0.0608 mL/min/kg
- AUC(0-inf) [12]: 419 µg·h/mL
- AUC(0-inf) [13]: 494 µg·h/mL
- Cmax [14]: 184 µg/mL
- Cmax [15]: 141 µg/mL
- Cmax (Homo sapiens [16]): 93.9 µg/mL
- Cmax [17]: 130 µg/mL
- dose excreted at 0.5 h [18]: 49.3%
- dose excreted at 0.5 h [19]: 34.3%
- MRT [20]: 15.9 h
- Vd [21]: 0.17 L/kg
- Vd [22]: 0.15 L/kg
- Vd [23]: 0.13 L/kg
- Vd [24]: 0.18 L/kg
- Vd [25]: 0.13 L/kg
- clearance [26]: 0.271 mL/min/kg
- clearance [27]: 0.164 mL/min/kg
- clearance [28]: 0.252 mL/min/kg
- Vd [29]: 0.101 L/kg
- CL (Homo sapiens [30]): 0.745 mL/min/kg
- clearance [31]: 0.167 mL/min/kg
- clearance [32]: 0.168 mL/min/kg
- clearance [33]: 0.16 mL/min/kg
- half-life [34]: 7.9 h
- half-life [35]: 7.8 h
- half-life [36]: 7.3 h
- half-life [37]: 9.6 h
- half-life [38]: 7.4 h
- AUC(0-inf) [39]: 1290 µg·h/mL

Source: ChEMBL document CHEMBL1649119, “Daptomycin pharmacokinetics in adult oncology patients with neutropenic fever” (Antimicrob Agents Chemother, 2009)
